Laboratory results from ChEMBL document CHEMBL4118061, “Design and synthesis of potent HIV-1 protease inhibitors with (S)-tetrahydrofuran-tertiary amine-acetamide as P2-ligand: Structure-activity studies and biological evaluation” (Eur J Med Chem, 2017).

target: Protease (Human immunodeficiency virus 1, UniProt Q9YQ12); assay: Inhibition of HIV1 protease expressed in Escherichia coli using Arg-Glu (EDANS)-Ser-GlnAsn-Tyr-Pro-Ile-Val-Gln-Lys(DABCYL)-Arg as substrate preincubated for 20 to 30 mins followed by substrate addition measured for 10 mins by FRET method
Procedure, shortened: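 Wild-type HIV-1 protease, cloned and expressed in E. coli, then purified. Inhibitors were dissolved in DMSO and diluted. Reaction buffer: 0.1 M sodium acetate, 1 M NaCl, 1 mM EDTA, 1 mM DTT, 2% DMSO, 1 mg/mL BSA, pH 4.7. Enzyme and inhibitor were preincubated 20-30 min at room temperature, then substrate was added. FRET read-out was recorded for about 10 min.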

Sequence of Protease (Q9YQ12 whole entry): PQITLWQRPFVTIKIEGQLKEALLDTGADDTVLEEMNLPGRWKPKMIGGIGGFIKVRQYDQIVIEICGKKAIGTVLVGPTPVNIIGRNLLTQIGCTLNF

`CC(C)CN(C[C@@H](O)[C@H](Cc1ccccc1)NC(=O)CN(CC(=O)N1CCOCC1)[C@H]1CCOC1)S(=O)(=O)c1ccc(CO)cc1` and `CC(C)CN(C[C@@H](O)[C@H](Cc1ccccc1)NC(=O)CN(CC(=O)N1CCOCC1)[C@H]1CCOC1)S(=O)(=O)c1ccc(N)cc1` are within 1.5-fold of each other in IC50: 110 nM for the first, 160 nM for the second.

Compared with `CC(C)CN(C[C@@H](O)[C@H](Cc1ccccc1)NC(=O)CN(CC(N)=O)[C@H]1CCOC1)S(=O)(=O)c1ccc(OC(F)(F)F)cc1`, `CC(C)CN(C[C@@H](O)[C@H](Cc1ccccc1)NC(=O)CN(CC(=O)N(C)C)[C@H]1CCOC1)S(=O)(=O)c1ccc(OC(F)(F)F)cc1` is higher in IC50: 530 nM for the first, > 1000 nM for the second.

First: COCCN(CC(=O)N[C@@H](Cc1ccccc1)[C@H](O)CN(CC(C)C)S(=O)(=O)c1ccc(N)cc1)[C@@H]1CCOC1
Second: COCCN(CC(=O)N[C@@H](Cc1ccccc1)[C@H](O)CN(CC(C)C)S(=O)(=O)c1ccc(N)cc1)[C@H]1CCOC1
The IC50 of the first is 26-fold higher: 22.8 nM for the first, 0.88 nM for the second. The second is the more potent here.

First: CC(C)CN(C[C@@H](O)[C@H](Cc1ccccc1)NC(=O)CN[C@H]1CCOC1)S(=O)(=O)c1ccc([N+](=O)[O-])cc1
Second: CC(C)CN(C[C@@H](O)[C@H](Cc1ccccc1)NC(=O)CN[C@@H]1CCOC1)S(=O)(=O)c1ccc(N)cc1
The IC50 of the first is 3-fold lower: 46.3 nM for the first, 141 nM for the second. The first is the more potent here.

Compared with `CC(C)CN(C[C@@H](O)[C@H](Cc1ccccc1)NC(=O)CN(CC(=O)N1CCOCC1)[C@H]1CCOC1)S(=O)(=O)c1ccc2c(c1)OCO2`, `CC(C)CN(C[C@@H](O)[C@H](Cc1ccccc1)NC(=O)CN(CC(N)=O)[C@H]1CCOC1)S(=O)(=O)c1ccc2c(c1)OCO2` is higher in IC50: 27.2 nM for the first, > 1000 nM for the second.

Compared with `CC(C)CN(C[C@@H](O)[C@H](Cc1ccccc1)NC(=O)CN(CC(N)=O)[C@H]1CCOC1)S(=O)(=O)c1ccc(N)cc1`, `CC(C)CN(C[C@@H](O)[C@H](Cc1ccccc1)NC(=O)CN(CC(=O)N(C)C)[C@H]1CCOC1)S(=O)(=O)c1ccc(N)cc1` is 1.5-fold lower in IC50: 57 nM for the first, 38 nM for the second. The second is the more potent here.

Compared with `CC(C)CN(C[C@@H](O)[C@H](Cc1ccccc1)NC(=O)CN([C@H]1CCOC1)S(C)(=O)=O)S(=O)(=O)c1ccc(OC(F)(F)F)cc1`, `COc1ccc(S(=O)(=O)N(CC(C)C)C[C@@H](O)[C@H](Cc2ccccc2)NC(=O)CN([C@H]2CCOC2)S(C)(=O)=O)cc1` is lower in IC50: > 1000 nM for the first, 12.6 nM for the second.

Going from `CC(C)CN(C[C@@H](O)[C@H](Cc1ccccc1)NC(=O)CN[C@H]1CCOC1)S(=O)(=O)c1ccc(OC(F)(F)F)cc1` to `COc1ccc(S(=O)(=O)N(CC(C)C)C[C@@H](O)[C@H](Cc2ccccc2)NC(=O)CN[C@@H]2CCOC2)cc1`, the IC50 falls from 290 nM to 16 nM (18-fold). The second is the more potent here.

First: COc1ccc(S(=O)(=O)N(CC(C)C)C[C@@H](O)[C@H](Cc2ccccc2)NC(=O)CN[C@H]2CCOC2)cc1OC
Second: COc1ccc(S(=O)(=O)N(CC(C)C)C[C@@H](O)[C@H](Cc2ccccc2)NC(=O)CN[C@H]2CCOC2)cc1
The IC50 of the first is 140-fold higher: 310 nM for the first, 2.23 nM for the second.

Going from `COCCN(CC(=O)N[C@@H](Cc1ccccc1)[C@H](O)CN(CC(C)C)S(=O)(=O)c1ccc2c(c1)OCO2)[C@@H]1CCOC1` to `COCCN(CC(=O)N[C@@H](Cc1ccccc1)[C@H](O)CN(CC(C)C)S(=O)(=O)c1ccc2c(c1)OCO2)[C@H]1CCOC1`, the IC50 falls from 6 nM to 0.77 nM (7.8-fold).

First: CC(C)CN(C[C@@H](O)[C@H](Cc1ccccc1)NC(=O)CN(CC(=O)N(C)C)[C@H]1CCOC1)S(=O)(=O)c1ccc(CO)cc1
Second: CC(C)CN(C[C@@H](O)[C@H](Cc1ccccc1)NC(=O)CN(CC(N)=O)[C@H]1CCOC1)S(=O)(=O)c1ccc(CO)cc1
The IC50 of the first is 3.4-fold higher: 65 nM for the first, 19.3 nM for the second.

First: COCCN(CC(=O)N[C@@H](Cc1ccccc1)[C@H](O)CN(CC(C)C)S(=O)(=O)c1ccc([N+](=O)[O-])cc1)[C@H]1CCOC1
Second: COCCN(CC(=O)N[C@@H](Cc1ccccc1)[C@H](O)CN(CC(C)C)S(=O)(=O)c1ccc(CO)cc1)[C@H]1CCOC1
The IC50 of the first is 4.2-fold higher: 17.7 nM for the first, 4.26 nM for the second. The second is the more potent here.

`COc1ccc(S(=O)(=O)N(CC(C)C)C[C@@H](O)[C@H](Cc2ccccc2)NC(=O)CN(CC(N)=O)[C@H]2CCOC2)cc1` and `COc1ccc(S(=O)(=O)N(CC(C)C)C[C@@H](O)[C@H](Cc2ccccc2)NC(=O)CN(CC(=O)N(C)C)[C@H]2CCOC2)cc1` are within 1.5-fold of each other in IC50: 20.4 nM for the first, 28.6 nM for the second.

Compared with `COc1ccc(S(=O)(=O)N(CC(C)C)C[C@@H](O)[C@H](Cc2ccccc2)NC(=O)CN(CC(=O)N(C)C)[C@H]2CCOC2)cc1OC`, `COc1ccc(S(=O)(=O)N(CC(C)C)C[C@@H](O)[C@H](Cc2ccccc2)NC(=O)CN(CC(N)=O)[C@H]2CCOC2)cc1OC` is lower in IC50: > 1000 nM for the first, 9.9 nM for the second.

Compared with `CC(C)CN(C[C@@H](O)[C@H](Cc1ccccc1)NC(=O)CN[C@H]1CCOC1)S(=O)(=O)c1ccc2c(c1)OCO2`, `CC(C)CN(C[C@@H](O)[C@H](Cc1ccccc1)NC(=O)CN[C@@H]1CCOC1)S(=O)(=O)c1ccc2c(c1)OCO2` is 32-fold higher in IC50: 1.65 nM for the first, 53.4 nM for the second. The first is the more potent here.

Going from `COCCN(CC(=O)N[C@@H](Cc1ccccc1)[C@H](O)CN(CC(C)C)S(=O)(=O)c1ccc(OC(F)(F)F)cc1)[C@H]1CCOC1` to `COCCN(CC(=O)N[C@@H](Cc1ccccc1)[C@H](O)CN(CC(C)C)S(=O)(=O)c1ccc(OC)cc1)[C@@H]1CCOC1`, the IC50 falls from 68 nM to 6.85 nM (9.9-fold).

First: COc1ccc(S(=O)(=O)N(CC(C)C)C[C@@H](O)[C@H](Cc2ccccc2)NC(=O)CN(CC(=O)N2CCOCC2)[C@H]2CCOC2)cc1
Second: CC(C)CN(C[C@@H](O)[C@H](Cc1ccccc1)NC(=O)CN(CC(=O)N1CCOCC1)[C@H]1CCOC1)S(=O)(=O)c1ccc(OC(F)(F)F)cc1
The IC50 of the first is 21-fold lower: 44 nM for the first, 910 nM for the second.

Compared with `CC(C)CN(C[C@@H](O)[C@H](Cc1ccccc1)NC(=O)CN(CC(N)=O)[C@H]1CCOC1)S(=O)(=O)c1ccc([N+](=O)[O-])cc1`, `CC(C)CN(C[C@@H](O)[C@H](Cc1ccccc1)NC(=O)CN(CC(=O)N(C)C)[C@H]1CCOC1)S(=O)(=O)c1ccc([N+](=O)[O-])cc1` is 8-fold higher in IC50: 33.6 nM for the first, 270 nM for the second.

Going from `CC(C)CN(C[C@@H](O)[C@H](Cc1ccccc1)NC(=O)CN([C@H]1CCOC1)S(C)(=O)=O)S(=O)(=O)c1ccc(CO)cc1` to `CC(C)CN(C[C@@H](O)[C@H](Cc1ccccc1)NC(=O)CN([C@H]1CCOC1)S(C)(=O)=O)S(=O)(=O)c1ccc(N)cc1`, the IC50 rises from 22.7 nM to 59.8 nM (2.6-fold). The first is the more potent here.

First: CC(C)CN(C[C@@H](O)[C@H](Cc1ccccc1)NC(=O)CN(CC(=O)N1CCOCC1)[C@H]1CCOC1)S(=O)(=O)c1ccc([N+](=O)[O-])cc1
Second: COc1ccc(S(=O)(=O)N(CC(C)C)C[C@@H](O)[C@H](Cc2ccccc2)NC(=O)CN(CC(=O)N2CCOCC2)[C@H]2CCOC2)cc1OC
The IC50 of the first is lower: 98.1 nM for the first, > 1000 nM for the second.

First: CC(C)CN(C[C@@H](O)[C@H](Cc1ccccc1)NC(=O)CN([C@H]1CCOC1)S(C)(=O)=O)S(=O)(=O)c1ccc2c(c1)OCO2
Second: CC(C)CN(C[C@@H](O)[C@H](Cc1ccccc1)NC(=O)CN(CC(=O)N(C)C)[C@H]1CCOC1)S(=O)(=O)c1ccc2c(c1)OCO2
The IC50 of the first is 2.5-fold lower: 22.9 nM for the first, 56.9 nM for the second. The first is the more potent here.

Compared with `COCCN(CC(=O)N[C@@H](Cc1ccccc1)[C@H](O)CN(CC(C)C)S(=O)(=O)c1ccc(OC)c(OC)c1)[C@H]1CCOC1`, `COc1ccc(S(=O)(=O)N(CC(C)C)C[C@@H](O)[C@H](Cc2ccccc2)NC(=O)CN([C@H]2CCOC2)S(C)(=O)=O)cc1OC` is higher in IC50: 190 nM for the first, > 1000 nM for the second. The first is the more potent here.

Going from `COCCN(CC(=O)N[C@@H](Cc1ccccc1)[C@H](O)CN(CC(C)C)S(=O)(=O)c1ccc(OC)cc1)[C@H]1CCOC1` to `CC(C)CN(C[C@@H](O)[C@H](Cc1ccccc1)NC(=O)CN([C@H]1CCOC1)S(C)(=O)=O)S(=O)(=O)c1ccc([N+](=O)[O-])cc1`, the IC50 rises from 0.35 nM to 291 nM (830-fold).

Going from `CC(C)CN(C[C@@H](O)[C@H](Cc1ccccc1)NC(=O)CN[C@H]1CCOC1)S(=O)(=O)c1ccc(CO)cc1` to `CC(C)CN(C[C@@H](O)[C@H](Cc1ccccc1)NC(=O)CN[C@H]1CCOC1)S(=O)(=O)c1ccc(N)cc1`, the IC50 falls from 10.2 nM to 4.11 nM (2.5-fold).
